High-throughput results deposited in PubChem BioAssay by The Scripps Research Institute Molecular Screening Center.
This is a sample that favours compounds with a hit; in the whole collection about 3.4% have one here.
M1 PAM: human CHRM1 positive allosteric modulation; P11229; hit rate 0.088% among 360,000; CHO-K1 hM1, Fluo-8 calcium fluorescence, ACh EC20; 0% = ACh EC20, 100% = maximal ACh; activation, % at 3 µM; in the data active means activation above about 19%, passing the limit was not always enough
M1 ag: agonists of human M1 muscarinic receptor. AID 588814. activation, % at 3 µM. P11229. hit rate 0.33% among 360,000. CHO-K1 hM1, Fluo-8 calcium fluorescence, agonist mode; 0% DMSO, 100% acetylcholine EC100;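 active means activation above the run's mean compound activation plus 3 SD, cut at about 16% in these data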;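 further: peak over basal fluorescence ratio within a 140 s kinetic read after compound addition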
TAAR1 antagonist: human TAAR1 antagonism; Q96RJ0; CHO RD-HGA16 TAAR1, Fluo-8 calcium fluorescence, antagonist; inhibition, % at 3 µM; hit rate 1.5% among 360,000;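 active means inhibition above a per-plate cutoff, the mean inhibition of test compounds on that plate plus 3 SD, cut at about 49% in these data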;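 further: 0% = DMSO plus EC80 beta-PEA response and 100% = DMSO alone without agonist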
Target sequence (Q96RJ0 whole entry, looked up): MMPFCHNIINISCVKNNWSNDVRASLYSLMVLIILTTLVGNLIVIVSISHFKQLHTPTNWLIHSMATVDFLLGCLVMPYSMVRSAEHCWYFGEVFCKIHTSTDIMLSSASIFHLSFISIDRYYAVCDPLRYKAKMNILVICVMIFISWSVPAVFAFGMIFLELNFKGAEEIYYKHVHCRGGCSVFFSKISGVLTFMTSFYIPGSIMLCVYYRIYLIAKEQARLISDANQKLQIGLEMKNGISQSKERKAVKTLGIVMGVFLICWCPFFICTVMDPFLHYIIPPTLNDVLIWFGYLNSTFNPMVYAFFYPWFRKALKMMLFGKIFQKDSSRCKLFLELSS
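System: CHO RD-HGA16 cells bearing hTAAR1. Reagent: EC80 β-phenethylamine stimulus. Schedule: seeding 17-24 h prior, 75-min 37 °C, 30-min RT dye loading. Signal: Fluo-8 intracellular calcium dye fluorescence, real-time kinetic reads. Read-out: % inhibition from peak post-agonist over basal fluorescence ratio. Benchmarks: vehicle wells and EC80 agonist wells. Replicates: n of 1.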
CHRM1 antagonist: human CHRM1 antagonism; hit rate 1.3% among 360,000; P11229; CHO-K1 hM1, Fluo-8 calcium fluorescence, ACh EC80 antagonist; inhibition, % at 3 µM; AID 588852;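 active means percent inhibition above its own plate's cutoff, namely the mean of that plate's compound wells plus 3 SD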;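 further: peak over basal fluorescence ratio during 140 s after agonist addition; 0% = ACh EC80 plus DMSO and 100% = DMSO alone without agonist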
TAAR1 ag: human TAAR1 agonism; CHO RD-HGA16 TAAR1, Fluo-8 calcium fluorescence; vehicle wells 0%, saturating PEA agonist 100%; activation, % at 3 µM; hit rate 0.99% among 360,000; AID 624467;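 active means activation above the mean activation of all test compounds in the run plus 3 SD, cut at about 38% in these data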
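Benchmarks: low control DMSO, high control PEA (EC100); System: CHO RD-HGA16 cells carrying human TAAR1 plus Gα16; Detection: Fluo-8 fluorescence, 5 s baseline then 140 s kinetic read; Schedule: 17-24 h plating, Fluo-8 75 min 37 °C, 30 min RT; Read-out basis: % activation from peak over basal fluorescence ratio, DMSO-to-PEA scaled.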
TAAR1 nonsel count: counter-screen for TAAR1 antagonists: nonselective antagonists | shares compounds with TAAR1 antagonist | counterscreen cell line, calcium fluorescence, antagonist mode | AID 651780 | hit rate 77% among 2,400 | inhibition, % at 3 µM; in the data active means inhibition above about 22%;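 further: CHO-Ga16 host cells stimulated with ATP at an EC80 level; 0% = agonist EC80 plus vehicle and 100% = vehicle without agonist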
TAAR1 antag conf: human TAAR1 antagonism, confirmed; shares compounds with TAAR1 antagonist; TAAR1-expressing cells, fluorescence antagonist read-out; inhibition, % at 3 µM; hit rate 40% among 2,400; AID 651785; in the data active means inhibition above about 49%;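 further: CHO-Ga16 host cells challenged with agonist PEA near its EC80; 0% = agonist at EC80 plus vehicle and 100% = vehicle with no agonist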
Ga16 nonsel ag: nonselective Ga16 agonist in TAAR1 antagonist counter-screen; shares compounds with TAAR1 antagonist; Ga16-expressing cells, calcium fluorescence, agonist counterscreen; activation, % at 3 µM; hit rate 18% among 2,400; AID 651953; in the data active means activation above about 12%;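 further: 0% = vehicle wells and 100% = saturating stimulus response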
TAAR1 ag count: counter-screen for human TAAR1 antagonists: TAAR1 agonists | hTAAR1 cell line, fluorescence activation, agonist mode | AID 651955 | activation, % at 3 µM | hit rate 2% among 2,400 | shares compounds with TAAR1 antagonist; in the data active means activation above about 37%;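 further: CHO cells stably expressing TAAR1 with calcium dye readout; 0% = DMSO vehicle and 100% = full agonist response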
Numbers without * were called inactive; x = no result given.

SMILES | M1 PAM | M1 ag | TAAR1 antagonist | CHRM1 antagonist | TAAR1 ag | TAAR1 nonsel count | TAAR1 antag conf | Ga16 nonsel ag | TAAR1 ag count
CCCOc1c(OC)cccc1C1CC(=O)Nc2cc3c(cc21)OCO3 (stereo unspecified) | 7 | -2 | 3 | -10 | 11 | x | x | x | x
C[C@@H]1CN([C@@H](C)CO)C(=O)CCCn2cc(nn2)CO[C@H]1CN(C)C(=O)Nc1ccc(-c2cccs2)cc1 | x | x | -17 | x | 4 | x | x | x | x
COC(=O)N[C@@H]1C[C@H]2[C@@H]3CC[C@H]4C[C@@H](OC)CC[C@]4(C)[C@H]3CC[C@]12C | -9 | -5 | 55* | 8 | 10 | 20 | 40 | 7 | 6
CCc1ccc(OCC(=O)NC2CCCCC2)c(Br)c1 | -4 | -4 | -12 | 10 | 17 | x | x | x | x
C[C@@H]1ON(C)[C@H]2C[C@H]3c4[nH]c5ccc(-c6ccc7c(c6)OCO7)cc5c4CCN3C[C@@H]12 | 1 | -1 | 36 | -4 | 16 | x | x | x | x
Cc1cccc(OCCC(=O)OCC(=O)N2c3ccccc3NC(=O)C2(C)C)c1 | -10 | 1 | 41 | -1 | 12 | x | x | x | x
O=C(C[C@@H]1C/C=C/CC[C@@H](Cc2ccc(F)cc2)C(=O)O[C@@H](c2ccccc2)CNC1=O)NCCO | -12 | -5 | 66* | 22 | 16 | 26* | 49* | 6 | 6
CN(CC(=O)Nc1cccc(F)c1)C(=O)c1cn(-c2ccccc2)nc1-c1cccs1 | -2 | -2 | 65* | 9 | 8 | 32* | 40 | 7 | 6
Cc1cc(Br)c(OCc2ccc(C(=O)N/N=C/c3ccc[nH]3)cc2)c(Br)c1 | 3 | 1 | x | 0 | x | 14 | x | 3 | x
COc1ccc(C(=O)Nc2nc(CC(=O)NCCc3ccccc3OC)cs2)cc1 | -4 | -3 | 57* | 5 | 11 | 27* | 44 | 7 | 5
COc1ccc2nc(-c3ccccc3)cc(C(=O)N3CCC3)c2c1 | 0 | -1 | 25 | 5 | 8 | x | x | x | x
N#Cc1c(-c2cccc(Br)c2)cc(-c2cccnc2)nc1N | 2 | -6 | 56* | 5 | 5 | 21 | 38 | 7 | 11
COC(=O)c1ccccc1NC(=S)NC(=O)COc1ccccc1 | 4 | -3 | -1 | -11 | 21 | x | x | x | x
COC(=O)C1=C(C)N(C)C(=NCc2cc(OC)c(OC)c(OC)c2)NC1c1ccc(Cl)cc1 (stereo unspecified) | x | x | -3 | x | 1 | x | x | x | x
COc1ccc(N2CCN(C(=O)c3ccc(CS(=O)(=O)c4ccccc4C)o3)CC2)cc1 | -8 | 7 | 52* | -1 | 18 | 27* | 46 | 11 | 27
COc1cc2c(cc1OC)CN(C(=S)Nc1ccc(Cl)cc1)CC2 | 5 | 1 | 57* | -3 | 10 | 21 | 53* | 12* | 2
CC(C)OC(=O)/C=C1\C[C@@H](c2ccccc2C(F)(F)F)O[C@@H](c2ccccc2C(F)(F)F)O1 | x | x | -23 | x | 1 | x | x | x | x
O=C(N/N=C\c1ccccc1OCc1ccccc1)c1ccco1 | -8 | -9 | 24 | 13 | 6 | x | x | x | x
Cn1nc(C(=O)Nc2ccc(S(=O)(=O)N3CCCCC3)cc2)c2ccccc2c1=O | 1 | -6 | 96* | 0 | -2 | 11 | 12 | 2 | -1
C=CCNC(=S)NNC(=O)c1cccn(Cc2ccc(Cl)cc2)c1=O | 14 | -6 | -4 | -4 | 3 | x | x | x | x
CNC(=S)N/N=C/c1cc(C)n(-c2ccc(Cl)c(Cl)c2)c1C | -1 | -11 | 70* | 9 | 31 | 28* | 62* | 30* | 59*
Cc1ccccc1OCCC(=O)OCC(=O)Nc1ccc(C)c(S(=O)(=O)N2CCCCC2)c1 | -3 | 3 | 32 | -6 | 5 | x | x | x | x
CCC1Oc2ccc(C)cc2N(CC(=O)N(Cc2cccnc2)Cc2ccc(C)o2)C1=O (stereo unspecified) | -8 | -10 | 37 | 7 | 7 | x | x | x | x
COc1ccc(Nc2nc(C(=O)N3CCc4cc(OC)c(OC)cc4C3)cs2)cc1 | 4 | -1 | 57* | 8 | 2 | 22* | 32 | 5 | 0
COC(=O)c1cc(NC(=O)COC(=O)C2COc3ccccc3O2)cc(C(=O)OC)c1 (stereo unspecified) | -4 | 0 | 72* | 3 | 9 | 26* | 42 | 8 | 4
SMILES | M1 PAM | M1 ag | TAAR1 antagonist | CHRM1 antagonist | TAAR1 ag | TAAR1 nonsel count | TAAR1 antag conf | Ga16 nonsel ag | TAAR1 ag count
CN(Cc1ccccc1)C(=O)c1ccc(NC(=O)Cc2cccc(NC(=O)C3CCCN(C(=O)C4CCCC4)C3)c2)cc1 (stereo unspecified) | -5 | -9 | 21 | 4 | 14 | x | x | x | x
Cc1ccc(-n2c(SCC(=O)N3CCCCC3)nc(O)c(Cc3ccccc3)c2=O)cc1 | -5 | -3 | -20 | 16 | 3 | x | x | x | x
O=C(COC(=O)[C@H](Cc1ccccc1)NC(=O)c1ccco1)Nc1ccccc1 | 3 | -3 | -12 | -6 | 6 | x | x | x | x
Cc1onc(-c2ccccc2Cl)c1C(=O)Nc1cccc(-c2nc3ncccn3c2C)c1 | -1 | -7 | 107* | -6 | 17 | 16 | 19 | 6 | 12
Cc1cccc(COC[C@H](CC(C)C)N2CCN(C(=O)c3ccc(C(C)(C)C)cc3)CCC2=O)c1 | x | x | 63* | x | 3 | 30* | 52* | 4 | 10
Cc1ccc(Sc2ncccc2C(=O)NCc2cc([N+](=O)[O-])ccc2O)cc1C | -4 | 3 | 60* | 4 | 20 | 29* | 41 | 11 | 14
CN(Cc1ccccc1)C(=O)c1cccc(NC(=O)Cc2cccc([N+](=O)[O-])c2)c1 | -26 | -12 | 65* | 33* | 16 | 26* | 42 | 10 | 6
N=C1/C(=C\c2ccc(-c3ccc(C(=O)O)cc3)o2)C(=O)N=C2SC=C(c3ccccc3)N12 | 4 | -3 | 54* | -8 | 23 | 45* | 63* | 16* | 14
CC1(C)CC(=O)C=C(c2ccc(Oc3ccccc3)cc2)C1=O | -2 | -2 | 21 | -17 | 1 | x | x | x | x
COc1ccc(N2C(=O)c3n[nH]c(C)c3C2c2cccc(C(F)(F)F)c2)cc1 (stereo unspecified) | x | x | -18 | x | 3 | x | x | x | x
CC(=O)c1c(N2CCCCC2)nc(=S)n(Cc2ccccc2)c1C | -7 | -5 | -5 | -3 | 0 | x | x | x | x
N=C(N)SCc1ncccc1O | 4 | 12 | x | -14 | x | x | x | x | x
CC(=O)Nc1sc(N/N=C/c2ccc(O)cc2)nc1-c1ccc(C)cc1 | 1 | -2 | -22 | -4 | 0 | x | x | x | x
